Assay outcomes: PubChem, several laboratories
Compounds with a hit are over-represented: about 4.3% of the library has one in this group of screens.
ALR inh: inhibitors of human sulfhydryl oxidase ALR; P55789; purified ALR, DTT oxidation, H2O2 HRP-luminol luminescence; inhibition, % (test concentration not listed); 290,000 compounds, 3.8% hits;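 active = mean replicate inhibition above about 79%, with every replicate also reaching it, limit read from the data; inconclusive = only one of the two criteria met; inactive = mean below limit and not every replicate reaching it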
Rin1-Abl PPI inh: blocks binding of human Rin1 to Abl; TR-FRET Rin1/Abl binding, biochemical; inhibition, % at 7.35 µM; 360,000 compounds, 0.4% hits; AID 588664; in the data active = inhibition above about 5%, passing the limit was not always enough
SUMO HTRF inh: inhibitors of human SUMOylation (UBC9); inhibition, % at 35 µM; P63279; HTRF SUMOylation assay, SAE1/SAE2 + UBC9, in vitro; 290,000 compounds, 0.36% hits; in the data active = inhibition above about 50%, passing the limit was not always enough; inconclusive = no clear call, values can overlap the other calls
RBBP9 inh: human RBBP9 hydrolase inhibition; O75884; recombinant RBBP9, FP-Rh probe fluorescence polarization; inhibition, % at 7.94 µM; 220,000 compounds, 0.2% hits; AID 1515;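 active = inhibition above the campaign mean of all tested compounds plus 3 SD, cut at about 14% in these data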;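 note: plate controls were DMSO wells with RBBP9 for no effect and wells lacking RBBP9 protein for full effect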
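system = RBBP9 protein | input = RBBP9 at 2.5 µM in dispensed solution, before mixing | measured by = fluorescence polarization (mP), excitation 525 nm, emission 598 nm | incubation = enzyme-compound preincubation 30 min, then probe labeling 45 min, 25 °C | buffer or medium = Tris-NaCl-Pluronic buffer, pH 8.0 | compound = single dose 7.94 µM | also added = FP-Rh probe, 375 nM dispensing solution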
UBC13 inh: human UBC13 polyubiquitination inhibition; P61088; UBC13 polyubiquitin chain formation, TR-FRET; inhibition, % at 20 µM; 330,000 compounds, 0.47% hits; AID 485273; in the data active = inhibition above about 45%, passing the limit was not always enough; inconclusive = no clear call, values can overlap the other calls
PREPL inhibitor: inhibits the human prolyl oligopeptidase-like enzyme. Q4J6C6. recombinant PREPL, fluorescence polarization activity-based probe. inhibition, % at 5.96 µM. 320,000 compounds, 0.68% hits. AID 2751; in the data active = inhibition above about 43%;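 note: 0% = enzyme with DMSO and 100% = wells lacking enzyme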
Target sequence (Q4J6C6 whole entry, looked up): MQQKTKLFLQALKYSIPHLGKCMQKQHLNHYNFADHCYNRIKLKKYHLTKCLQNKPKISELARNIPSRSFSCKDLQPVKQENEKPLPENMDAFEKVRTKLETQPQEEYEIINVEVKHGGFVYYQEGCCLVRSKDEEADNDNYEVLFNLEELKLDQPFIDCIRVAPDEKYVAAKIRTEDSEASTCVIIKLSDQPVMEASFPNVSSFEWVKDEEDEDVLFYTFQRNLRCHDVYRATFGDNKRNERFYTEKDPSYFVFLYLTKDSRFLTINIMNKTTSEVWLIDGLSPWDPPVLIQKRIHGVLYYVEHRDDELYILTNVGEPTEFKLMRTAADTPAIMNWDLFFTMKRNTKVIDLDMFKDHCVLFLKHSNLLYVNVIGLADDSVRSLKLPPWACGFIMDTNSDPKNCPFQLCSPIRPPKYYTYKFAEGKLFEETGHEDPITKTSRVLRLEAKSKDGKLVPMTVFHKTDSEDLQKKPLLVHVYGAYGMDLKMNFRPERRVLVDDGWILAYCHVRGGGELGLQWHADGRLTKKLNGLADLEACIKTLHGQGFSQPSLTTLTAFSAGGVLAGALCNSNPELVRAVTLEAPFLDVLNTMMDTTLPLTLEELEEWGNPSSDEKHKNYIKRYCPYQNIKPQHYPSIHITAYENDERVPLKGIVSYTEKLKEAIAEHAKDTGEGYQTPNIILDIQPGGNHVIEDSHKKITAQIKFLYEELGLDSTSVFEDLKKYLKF
An asterisk follows results filed as active; ? = inconclusive; / = not tested or not shown.

SMILES | ALR inh | Rin1-Abl PPI inh | SUMO HTRF inh | RBBP9 inh | UBC13 inh | PREPL inhibitor
C=CC[C@@H](CC(=O)N[C@H](CO)Cc1ccccc1)C(=O)NCCOC(=O)[C@@H](CC=C)CC(=O)OC(C)(C)C | 28 | 3 | / | / | -13 | 7
COc1ccc(C(=O)NNC(=O)COc2ccc(Cl)cc2)c(OC)c1 | -12 | 0 | -6 | / | 9 | -7
O=C(c1cccc(F)c1)N1CCC(c2nc3ccccc3s2)CC1 | 100* | 3 | 0 | -16 | -9 | -3
CC(=O)Nc1ccc(Nc2nc(-c3ccccc3)nc3ccccc23)cc1 | 99* | 4 | -5 | 6 | 6 | 10
COC(=O)Cc1ccc(O)c(N)c1 | 95* | -2 | 44 | 2 | -1 | -4
NC(=O)COc1ccccc1C(=O)O | 87* | -3 | -2 | 1 | -4 | -1
COc1ccc(C(=O)NC(Nc2ccc(C)cc2)C(Cl)(Cl)Cl)cc1 (centres undefined) | 46 | -4 | -28 | -13 | 4 | 3
O=[N+]([O-])c1ccc([N+](=O)[O-])c(Nc2ccc(N3CCOCC3)cc2)c1 | 98* | 0 | -10 | -7 | -18 | -2
CC(C)c1ccc2c(c1)C(=O)NC(C)(C)C2 | 92* | -3 | 12 | -9 | 7 | 7
Cc1cc(=O)[nH]c(N/N=C/c2c[nH]c3ccccc23)n1 | 92* | -5 | -5 | -3 | -17 | 38
Cc1ncc(CO)c(CO)c1OCC(O)CN1CCN(c2ccc(F)cc2)CC1 (centres undefined) | / | -1 | / | / | / | /
COc1ccc(OC)c(/C=N/Nc2nncn2/N=C/c2cc(OC)ccc2OC)c1 | -3 | 2 | 26 | -5 | -13 | 5
CCN(CC)c1ccc(/C=N/NC(=O)c2ccoc2C)c(O)c1 | 72 | -2 | -6 | -4 | -3 | 16
O=c1c2ccccc2c(/C=N/n2cnnc2)c(O)n1-c1ccccc1 | 30 | 4 | 18 | -11 | 7 | 14
CC(Oc1cccc(Cl)c1)C(=O)Nc1ccc(N2CCOCC2)cc1N1CCOCC1 (centres undefined) | 98* | 4 | / | / | -1 | 22
C/C(=N\NC(=O)CNc1cccc2ccccc12)c1ccccc1 | -16 | 1 | 80* | 2 | 1 | 22
O=C(c1ccccc1)c1cccn1CC(=O)N1CCN(C2CCCCC2)CC1 | -10 | 4 | -9 | 0 | -5 | 0
CC(C)c1cc(C(=O)N/N=C/c2ccco2)n[nH]1 | 83* | -1 | 7 | 1 | -2 | 4
Cc1ccc(Sc2ncnc3onc(C)c23)cc1 | 99* | 1 | 1 | 1 | 17 | 8
COc1ccc([C@H]2C[C@@H](n3cc(-c4ccc(F)cc4)nn3)[C@H](O)CN2C(=O)C2CCCCC2)cc1 | / | 1 | / | / | / | /
COc1ccccc1NC(=O)C(C)OC(=O)CCCc1c[nH]c2ccccc12 (centres undefined) | 23 | -1 | / | / | 22 | 11
Cc1cc(Cl)ccc1C(O)c1ncc(-c2ccc(F)cc2)[nH]1 (centres undefined) | / | -5 | / | / | / | /
COc1ccccc1C(O)(C(=O)NNc1cccc(C)c1)c1ccccc1OC | 95* | 1 | -11 | -6 | 2 | -2
CCOC(=O)c1ccc(NC(=O)CSCC(=O)OCC(=O)c2ccccc2)cc1 | 100* | -1 | -17 | 1 | 0 | 5
CC(/C=N/n1c(-c2ccccn2)n[nH]c1=S)=C\c1ccccc1 | 96* | 1 | 14 | -9 | -25 | 9
SMILES | ALR inh | Rin1-Abl PPI inh | SUMO HTRF inh | RBBP9 inh | UBC13 inh | PREPL inhibitor
COc1ccc(S(=O)(=O)NCC(c2ccc(F)cc2)N2CCOCC2)cc1Br (centres undefined) | / | 1 | / | / | 10 | /
S=C(NCCc1ccccc1)Nc1ccc(Nc2ccccc2)cc1 | 98* | -1 | -24 | 0 | 6 | 18
CCCCN1C(=O)Cc2c1nc(N)c1c(N)nc(N(CCC)CCC)c(C#N)c21 | -25 | 1 | 94* | 7 | / | 17
CC(C)(C)OC(=O)NCCc1onc(-c2cccc([N+](=O)[O-])c2)c1C(=O)O | / | -1 | / | / | / | /
COc1ccc(Cc2nnc(N/N=C/c3ccc(N(C)C)cc3)[nH]c2=O)cc1OC | 99* | -3 | 7 | -3 | -17 | 14
O=C(CSc1nc2ccccc2c(=O)n1Cc1ccccc1)NCc1ccco1 | -8 | 0 | 10 | -7 | 6 | 1
C=CCNC(=S)N/N=C1\CCS(=O)(=O)c2ccccc21 | / | -2 | 33 | / | -12 | 13
C[c-]1[c-](C)[c-](C)[c-](C)[c-]1C.[Fe].c1cc2nccc(N3CCCC3)[c-]2c1 (centres undefined) | 94* | 3 | 42 | / | -54 | 24
CCCCc1cc(=O)oc2cc(C)cc(OCC(=O)N3C[C@H]4C[C@@H](C3)c3cccc(=O)n3C4)c12 | 1 | -2 | 18 | / | 1 | 6
COC(=O)c1c(C)[nH]c(O)c1C=Nc1ccc(C(C)C)cc1 | 7 | -2 | 0 | -5 | -13 | 47*
COC(=O)C1=C(C)N(Cc2ccccc2)C(=NCc2cc(OC)c(OC)c(OC)c2)N[C@H]1c1cccc(F)c1 | -8 | 4 | -17 | / | 30 | 19
O=C(CN1C(=O)S/C(=C\C=C\c2ccccc2)C1=O)Nc1ccccc1C(=O)O | 97* | 0 | 20 | -8 | 12 | -15
CC(C)c1ccc(NC(=O)COC(=O)Cn2cnc3c2c(=O)n(C)c(=O)n3C)cc1 | / | 1 | / | / | / | /
O=C(CCN1CCOCC1)c1ccc(Cl)cc1 | 96* | -2 | -1 | -3 | 10 | 4
O=C(NC1CCCc2ccccc21)C1CCN(c2c3c(nc4ncnn24)CCC3)CC1 (centres undefined) | -4 | 3 | 5 | 1 | 10 | 2
CCCc1cc(=O)[nH]c(SCc2nc3ccc([N+](=O)[O-])cc3[nH]2)n1 | 99* | 1 | 14 | -5 | 0 | -2
NC(=S)NNC(=S)Nc1ccccc1 | 97* | 3 | 7 | -4 | 4 | -7
COc1ccc2nc(NC(=O)CSC3=NCCS3)sc2c1 | 98* | 0 | 6 | -7 | 8 | 0
CCN(CC)c1ccc(NC(=O)CCNC(=O)c2ccco2)cc1 | 99* | 3 | -14 | -6 | 2 | -2
N#Cc1ccccc1OCC(=O)N1CCN(C(=O)c2ccco2)CC1 | -3 | -1 | 7 | / | 2 | 3
CCn1cnc2cc(NCc3cccs3)ccc21 | ? | -5 | 9 | -2 | -5 | 6
Cc1ccc(NC(=O)CN(C)C(=O)CNC(=O)c2sc3ccccc3c2Cl)cc1 | -9 | -15 | / | / | 1 | -13
Cc1c(C(=O)N2CCCCC2)c(S(=O)(=O)N2CCc3ccccc32)c(C)n1C | -1 | -2 | 1 | / | -2 | 10
CN(C)c1ccc(C(C(=O)NCC2CCCO2)N(C(=O)c2snc(C(N)=O)c2N)c2ccccc2)cc1 (centres undefined) | / | -4 | 8 | / | 14 | -8
CCCn1c(C)cc(C(=O)CSc2nc3ccccc3c(=O)n2Cc2ccco2)c1C | 99* | 1 | 14 | -8 | 7 | -9
CCOc1ccccc1N1CCN(CC(=O)Nc2nccs2)CC1 | / | -1 | / | / | / | /
COc1ccc(-c2cc(CNc3nc4cc(-c5ccccc5C)sc4c(=O)n3C)on2)cc1 | / | -9 | / | / | / | /
